Screens from PubChem.
JNK3 inh – blocks human JNK3 kinase activity. P53779. purified JNK3 kinase activity, HTS. inhibition, % at 8 µM. 60,000 tested, 0.61% active. AID 746; in the data active means inhibition above about 17%;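 further: 0% = DMSO and 100% = reference inhibitor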
Target sequence (P53779 whole entry, looked up): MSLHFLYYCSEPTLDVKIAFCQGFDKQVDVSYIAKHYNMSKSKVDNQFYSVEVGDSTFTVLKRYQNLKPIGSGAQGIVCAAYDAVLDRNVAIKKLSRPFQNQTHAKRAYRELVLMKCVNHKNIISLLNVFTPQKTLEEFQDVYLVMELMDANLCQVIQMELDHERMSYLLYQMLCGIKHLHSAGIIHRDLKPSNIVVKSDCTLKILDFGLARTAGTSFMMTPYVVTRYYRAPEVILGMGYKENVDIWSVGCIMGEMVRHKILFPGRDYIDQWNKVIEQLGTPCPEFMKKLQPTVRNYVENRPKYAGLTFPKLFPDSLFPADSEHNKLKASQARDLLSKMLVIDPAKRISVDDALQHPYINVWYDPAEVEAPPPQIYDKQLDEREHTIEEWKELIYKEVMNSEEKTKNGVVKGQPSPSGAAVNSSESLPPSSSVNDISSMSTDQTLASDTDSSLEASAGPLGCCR
HER2 expr 66K – lowers expression of human Her2 kinase | P04626 | SKBR-3 HER2 protein level, AlphaScreen, 18-24 h; active compounds read low | HER2 level % of control, % at 10 µM | 65,000 tested, 0.69% active | AID 645;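 active means HER2 level under 5% of the carrier-only control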;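 further: 100% = DMSO carrier and 0% = 500 nM PU-H71 HSP90 inhibitor; lower value means stronger loss of Her2 protein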
HEK293 NFkB inh – lowers PMA/ionomycin-induced NF-kB signal in HEK293 cells | HEK-293 NF-kB luciferase reporter, luminescence | inhibition, % at 3 µM | 62,000 tested, 0.21% active;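 active means inhibition above the mean of all tested compounds plus 3 SD, cut at about 40% in these data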;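 further: 0% = stimulated DMSO wells and 100% = 10 µM reference inhibitor 5653914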
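Signal: luciferase luminescence; Material: HEK-293 cells with stable firefly luciferase reporter driven by four HIV NF-kB elements; Probe or stimulus: PMA with ionomycin; Replication: tested once; Times: 1 h compound pretreatment, then 16 h stimulation at 37 °C, 5% CO2; Benchmarks: DMSO and 10 µM reference inhibitor; Evaluation: per-plate % inhibition versus controls.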
AP ELISA ortho – orthogonal test for alternative complement pathway inhibitors. 62,000 tested, 0.08% active. AID 1235. Human serum alternative complement pathway, LPS-coated ELISA, C3 deposition; tested in compound mixtures. inhibition, % at 5 µM;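 active means inhibition above 30% in each of the two pooled mixtures holding the compound, so the lower value exceeds 30%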;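 further: 0% = serum in Mg-EGTA without compound and 100% = EDTA serum blank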
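Medium: diluted human serum in Mg2+-EGTA GVB++. Assay system: human serum complement alternative pathway, C3 deposition onto LPS. Also added: Plate-bound LPS. Technique: Anti-C3 ELISA, OD 450 nm. Measure: percent inhibition. Incubation: 1 h at 37 °C. Dosing: 5 µM each compound, pools of ten, 50 µM per pool.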
Jurkat viability – cytotoxicity toward Jurkat cells | 56,000 tested, 1.2% active | AID 463 | Jurkat E6.1 viability, ATP luminescence, 48 h | inhibition, % at 4 µM;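 active means inhibition above the mean inhibition of all tested compounds plus 3 SD, cut at about 28% in these data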
Hsp90 block – displaces geldanamycin probe from tumor Hsp90; NCI-N417 lysate Hsp90, Cy3B-geldanamycin FP displacement; inhibition, % at 30 µM; 64,000 tested, 0.35% active;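 active means inhibition above 50%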;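 further: 0% = tracer plus lysate wells and 100% = tracer alone without lysate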
The depositor's hits bear a star; nt = not tested or not shown. The list is not random: actives were taken first. Their share in the collection is about 2.5%.

SMILES	JNK3 inh	HER2 expr 66K	HEK293 NFkB inh	AP ELISA ortho	Jurkat viability	Hsp90 block
C[C@]12CC[C@H]3[C@@H](CCC4C[C@H](O)CC[C@@]43C)[C@@H]1CC[C@@H]2O (stereo partly drawn)	nt	nt	nt	nt	nt	-2
N[C@@H](Cn1ccc(=O)[nH]c1=O)C(=O)O	nt	nt	nt	nt	nt	2
C[C@@]1(CO)[C@H](O)CC[C@@]2(C)[C@H]1CC[C@H]1C[C@@H]3C[C@@]12CC[C@]3(O)CO	-1	-15*	nt	9	nt	-1
C[C@]12Cc3cn4c(nc3C=C1CCC1C2CC[C@@]2(C)[C@H]1CC[C@@]2(O)C#N)nc1ccccc14 (stereo partly drawn)	nt	nt	nt	nt	nt	-2
COc1cc(C=C(C#N)C#N)cc(O)c1O	nt	nt	nt	nt	nt	69*
O=C(NC1(C(F)(F)F)Oc2ccc(Cl)cc2O1)N1CCC2(CC1)OCCO2 (stereo not drawn)	nt	178	21	14	nt	64*
Cn1ncnc2c(=O)n(C)c(=O)nc1-2	60*	1.0*	99*	13	88*	91*
O=C(COc1ccccc1)N1CCN(C2CCCC2)CC1	1	-4.8*	4	14	-2	1
CC(O)C(C)OC(=O)[C@@H]1C[C@@H]2c3cccc4c3c(cn4C(C)C)C[C@H]2N(C)C1 (stereo partly drawn)	nt	nt	nt	nt	nt	-1
C=CCn1c(O)c(C(C)=NCc2cccnc2)c(=O)[nH]c1=O	-5	101	2	4	-2	0
N[C@@H](Cn1cc(I)c(=O)[nH]c1=O)C(=O)O	nt	nt	nt	nt	nt	3
C[C@H]1CCCC(=O)CCCCCc2cc(O)cc(O)c2C(=O)O1	1	57	nt	3	nt	88*
CCN(CC)CCCN=C(C)c1c(O)n(-c2ccccc2)c(=O)[nH]c1=O	8	101	8	-19	-5	-1
O=C(NC1(C(F)(F)F)Oc2ccccc2O1)N1CCC2(CC1)OCCO2	nt	107	5	nt	nt	nt
CCC(=NCCCN(CC)CC)c1c(O)n(-c2ccccc2)c(=O)[nH]c1=O	1	92	1	36*	-4	-1
N#CC(C#N)=Cc1ccc(O)c(O)c1	nt	nt	nt	nt	nt	63*
CN1C[C@@H](CS(=O)(=O)N(C)C)C[C@@H]2c3cccc4c3c(cn4C)C[C@H]21	nt	nt	nt	nt	nt	-3
CN(C)[C@@H]1C(=O)C(C(N)=O)=C(O)[C@@]2(O)C(=O)C3=C(O)c4c(O)ccc(Cl)c4[C@@](C)(O)C3C[C@@H]12 (stereo partly drawn)	0	104	nt	10	nt	-1
N=C(N)c1c(O)n(C2CCCCC2)c(=O)n(C2CCCCC2)c1=O	-1	-6.5*	10	7	-6	0
Oc1ccc2c3c1O[C@H]1c4oc5ccccc5c4C[C@@]4(O)C(C2)N(CC2CC2)CCC314 (stereo partly drawn)	nt	nt	nt	nt	nt	1
Cn1nc(-c2ccc(OCC(=O)N3CCN(Cc4ccccc4)CC3)cc2)c2ccccc2c1=O	4	107	30	nt	58*	-7
Cc1ccc(-n2c(O)c(C=Nc3ccccc3N)c(=O)[nH]c2=O)cc1C	-7	87	-9	3	86*	5
CCCCCCCCCCCCCC(=O)O[C@@H]1[C@@H](C)[C@@]2(O)[C@@H](C=C(CO)C[C@@]3(O)C(=O)C(C)=C[C@@H]23)C2C(C)(C)[C@@]21OC(C)=O (stereo partly drawn)	nt	nt	nt	nt	nt	-2
CCN1C[C@]2(C)CC[C@H](O)[C@@]34C5C[C@@H]6[C@@H](OC)C[C@@](O)(C5[C@H]6O)[C@@H](CC23)C14 (stereo partly drawn)	nt	nt	nt	nt	nt	-4
Cc1ccc(-n2c(O)c(C=NCc3cccnc3)c(=O)[nH]c2=O)cc1C	4	123	14	12	3	1
SMILES	JNK3 inh	HER2 expr 66K	HEK293 NFkB inh	AP ELISA ortho	Jurkat viability	Hsp90 block
C=CCn1c(O)c(C(C)=NCc2cc(OC)cc(OC)c2)c(=O)[nH]c1=O	2	72	21	10	37*	1
Nc1c(C(=O)NCCc2ccccc2)c2nc3ccccc3nc2n1CCN1CCOCC1	0	-5.1*	0	0	6	-4
O=C(Cc1ccccc1)N1CCN(Cc2c[nH]c3ccccc23)CC1	-4	84	1	42*	2	-4
CN(C)[C@@H]1C(=O)C(C(N)=O)=C(O)[C@@]2(O)C(=O)C3=C(O)c4c(O)cccc4[C@@](C)(O)[C@H]3C[C@@H]12	0	87	nt	6	nt	72*
N#CC(=Cc1ccc(O)c(O)c1)C(N)=S	nt	nt	nt	nt	nt	52*
COc1ccc(CCNC(=O)c2c(N)n(CCN3CCOCC3)c3nc4ccccc4nc23)cc1	-10	57	0	-5	3	-2
